Assay results published in ChEMBL document CHEMBL3997796 (J Med Chem, 2017).
pEC50, pIC50: −log10 of the molar value. Calls of active or inactive are those of the source. The rule behind the calls is not given here.

How the values were obtained:
[1] = target: T1, Autotaxin (Homo sapiens, UniProt Q13822); assay: Inhibition of recombinant human C-terminal FLAg-tagged ATX nucleotide pyrophosphate phosphatase activity expressed in baculovirus infected sf9 cells using pNP-TMP as substrate measured every 2 mins for 1 hr by fluorescence assay
[2] = target: T1, Autotaxin; assay: Competitive inhibition of recombinant human C-terminal FLAg-tagged ATX expressed in baculovirus infected sf9 cells using varying levels of FRET based FS-3 substrate at 0.5 to 2 times IC50 measured every 2 mins for 1 hr by Michaelis-Menten plot analysis
[3] = target: T2, Lysophosphatidic acid receptor 1 (Homo sapiens, UniProt Q92633); assay: Antagonist activity at LPA1 receptor (unknown origin) expressed in rat RH7777 cells assessed as inhibition of LPA-induced intracellular calcium level measured every 3.42 secs for 70 secs by Fura-2-AM dye based fluorescence assay; type: functional, cell-based; conditions: for pIC50: read-out: IC50
[4] = target: T3, Lysophosphatidic acid receptor 3 (Homo sapiens) (UniProt Q9UBY5); assay: Antagonist activity at LPA3 receptor (unknown origin) expressed in rat RH7777 cells assessed as inhibition of LPA-induced intracellular calcium level up to 100 uM measured every 3.42 secs for 70 secs by Fura-2-AM dye based fluorescence assay; type: functional, cell-based
T3 sequence (whole entry): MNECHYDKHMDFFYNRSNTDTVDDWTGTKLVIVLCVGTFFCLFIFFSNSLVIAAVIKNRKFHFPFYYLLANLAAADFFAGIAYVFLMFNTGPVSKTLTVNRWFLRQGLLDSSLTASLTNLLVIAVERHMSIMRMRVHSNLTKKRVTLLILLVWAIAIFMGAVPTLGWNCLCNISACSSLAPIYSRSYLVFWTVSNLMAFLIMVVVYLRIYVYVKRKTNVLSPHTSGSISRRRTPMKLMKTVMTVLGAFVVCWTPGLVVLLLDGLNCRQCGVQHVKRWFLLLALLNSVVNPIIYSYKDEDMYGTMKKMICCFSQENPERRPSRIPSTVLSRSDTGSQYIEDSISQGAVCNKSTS

[5] = target: Lysophosphatidic acid receptor 2 (Homo sapiens) (UniProt Q9HBW0); assay: Antagonist activity at LPA2 receptor (unknown origin) expressed in MEF cells assessed as inhibition of LPA-induced intracellular calcium level up to 100 uM measured every 3.42 secs for 70 secs by Fura-2-AM dye based fluorescence assay; type: functional, cell-based
[6] = target: Lysophosphatidic acid receptor 4 (Homo sapiens) (UniProt Q99677); assay: Antagonist activity at LPA4 receptor (unknown origin) expressed in CHO cells assessed as inhibition of LPA-induced intracellular calcium level up to 100 uM measured every 3.42 secs for 70 secs by Fura-2-AM dye based fluorescence assay; type: functional, cell-based
[7] = target: Lysophosphatidic acid receptor 5 (Homo sapiens) (UniProt Q9H1C0); assay: Antagonist activity at FLAG-tagged LPA5 receptor (unknown origin) expressed in rat B103 cells assessed as inhibition of LPA-induced intracellular calcium level up to 100 uM measured every 3.42 secs for 70 secs by Fura-2-AM dye based fluorescence assay; type: functional, cell-based
[8] = target: T4, Glycerophosphocholine cholinephosphodiesterase ENPP6 (Homo sapiens) (UniProt Q6UWR7); assay: Inhibition of ENPP6 (unknown origin) using pNPPC as substrate measured every 2 mins for 1 hr by […]
T4 sequence (whole entry): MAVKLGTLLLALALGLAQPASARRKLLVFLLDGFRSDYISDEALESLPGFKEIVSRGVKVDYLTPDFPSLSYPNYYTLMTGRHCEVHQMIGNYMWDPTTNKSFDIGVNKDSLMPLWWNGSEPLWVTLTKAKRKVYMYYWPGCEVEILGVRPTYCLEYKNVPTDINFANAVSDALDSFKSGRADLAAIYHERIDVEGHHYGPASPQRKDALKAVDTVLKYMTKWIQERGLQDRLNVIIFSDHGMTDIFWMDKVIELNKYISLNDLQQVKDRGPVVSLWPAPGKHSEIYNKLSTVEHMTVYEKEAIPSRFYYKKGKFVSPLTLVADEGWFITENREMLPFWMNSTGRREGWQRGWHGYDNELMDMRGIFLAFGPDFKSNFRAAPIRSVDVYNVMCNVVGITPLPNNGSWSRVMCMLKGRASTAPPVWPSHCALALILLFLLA
Summary of the method: (§1)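 10 nM ENPP6 or ENPP7, 10 μM pNPPC, compound 0–10 μM, triplicate; ENPP6 buffer 100 mM Tris, 500 mM NaCl, 0.05% Triton pH 9.0; ENPP7 buffer 50 mM Tris, 150 mM NaCl, 10 mM taurocholate pH 8.5; 405 nm absorbance every 2 min for 1 h.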

[9] = target: T5, Ectonucleotide pyrophosphatase/phosphodiesterase family member 7 (Homo sapiens) (UniProt Q6UWV6); assay: Inhibition of ENPP7 (unknown origin) using pNPPC as substrate measured every 2 mins for 1 hr by […]; summary of the method: as §1
T5 sequence (whole entry): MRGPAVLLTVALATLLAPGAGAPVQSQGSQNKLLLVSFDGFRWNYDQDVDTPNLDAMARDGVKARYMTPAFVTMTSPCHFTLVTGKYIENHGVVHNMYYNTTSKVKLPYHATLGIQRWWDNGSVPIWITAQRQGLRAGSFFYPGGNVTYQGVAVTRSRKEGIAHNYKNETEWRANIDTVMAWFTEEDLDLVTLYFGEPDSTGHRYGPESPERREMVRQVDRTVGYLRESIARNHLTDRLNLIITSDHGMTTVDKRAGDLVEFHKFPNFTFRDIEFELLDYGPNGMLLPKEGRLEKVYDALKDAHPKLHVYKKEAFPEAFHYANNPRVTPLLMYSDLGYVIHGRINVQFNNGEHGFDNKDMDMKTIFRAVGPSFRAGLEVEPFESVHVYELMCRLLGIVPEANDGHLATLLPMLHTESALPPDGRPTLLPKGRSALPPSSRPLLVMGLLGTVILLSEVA

[10] = target: T1, Autotaxin; assay: Inhibition of ATX (unknown origin) expressed in human A2058 cells assessed as inhibition of LPC-induced cell invasion after 20 hrs by calcein-AM dye based matrigel-mediated Boyden chamber assay
[11] = system: B16-F10; assay: Antitumor activity against mouse B16F10 cells implanted in C57BL/6 mouse assessed as reduction in metastatic tumor nodules on lungs at 1 mg/kg, ip administered daily up to 10 days measured on day 21; type: functional, organism-based
Summary of the method: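 C57BL/6 mice, 8–12 weeks, given 1 × 10^5 B16F10 cells by tail vein; 1 mg/kg i.p. daily from day 0 (before inoculation) to day 10, vehicle PBS with 1% DMSO and 50 μM charcoal-stripped mouse serum albumin; sacrifice day 21, lung nodules counted; one-way ANOVA with Bonferroni.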

[12] = Stability in mouse 4T1 cells assessed as parent compound remaining at 10 uM after 16 hrs by LC-MS/MS method; type: ADME, cell-based; conditions: read-out: Stability
Summary of the method: (§2)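 4T1 cells (1 × 10^4/well) attached overnight, then 10 μM compound in DMEM with 1% charcoal-stripped FBS (0.1% DMSO final); quadruplicate samples at 0, 16, 40 h, centrifuged, diethyl ether extracted twice, LC-MS/MS peak areas normalized to 0 h.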

[13] = Stability in mouse 4T1 cells assessed as parent compound remaining at 10 uM after 40 hrs by LC-MS/MS method; type: ADME, cell-based; conditions: read-out: Stability; summary of the method: as §2
[14] = system: 4T1; assay: Growth inhibition of mouse 4T1 cells at 10 uM after 48 hrs by CellTiter blue assay; type: cell-based; conditions: 4t1, 48 h
[15] = target: T1, Autotaxin; assay: Inhibition of ATX (unknown origin) expressed in human A2058 cells assessed as inhibition of LPC-induced cell invasion at 10 uM after 20 hrs by calcein-AM dye based matrigel-mediated Boyden chamber assay
[16] = target: T2, Lysophosphatidic acid receptor 1; assay: Agonist activity at LPA1 receptor (unknown origin) expressed in rat RH7777 cells assessed as increase in intracellular calcium level measured every 3.42 secs for 70 secs by Fura-2-AM dye based fluorescence assay; type: functional, cell-based
[17] = target: T2, Lysophosphatidic acid receptor 1; assay: Agonist activity at LPA1 receptor (unknown origin) expressed in rat RH7777 cells assessed as increase in intracellular calcium level up to 10 uM measured every 3.42 secs for 70 secs by Fura-2-AM dye based fluorescence assay; type: functional, cell-based
[18] = target: T3, Lysophosphatidic acid receptor 3 (Homo sapiens); assay: Agonist activity at LPA3 receptor (unknown origin) expressed in rat RH7777 cells assessed as increase in intracellular calcium level up to 10 uM measured every 3.42 secs for 70 secs by Fura-2-AM dye based fluorescence assay; type: functional, cell-based
[19] = target: Lysophosphatidic acid receptor 2 (Homo sapiens) (UniProt Q9HBW0); assay: Agonist activity at LPA2 receptor (unknown origin) expressed in MEF cells assessed as increase in intracellular calcium level up to 10 uM measured every 3.42 secs for 70 secs by Fura-2-AM dye based fluorescence assay; type: functional, cell-based
[20] = target: Lysophosphatidic acid receptor 4 (Homo sapiens) (UniProt Q99677); assay: Agonist activity at LPA4 receptor (unknown origin) expressed in CHO cells assessed as increase in intracellular calcium level up to 10 uM measured every 3.42 secs for 70 secs by Fura-2-AM dye based fluorescence assay; type: functional, cell-based
[21] = target: Lysophosphatidic acid receptor 5 (Homo sapiens) (UniProt Q9H1C0); assay: Agonist activity at FLAG-tagged LPA5 receptor (unknown origin) expressed in rat B103 cells assessed as increase in intracellular calcium level up to 10 uM measured every 3.42 secs for 70 secs by Fura-2-AM dye based fluorescence assay; type: functional, cell-based
[22] = target: T2, Lysophosphatidic acid receptor 1; assay: Antagonist activity at LPA1 receptor (unknown origin) expressed in rat RH7777 cells assessed as inhibition of LPA-induced intracellular calcium level up to 100 uM measured every 3.42 secs for 70 secs by Fura-2-AM dye based fluorescence assay relative to LPA; type: functional, cell-based
[23] = target: T1, Autotaxin; assay: Inhibition of ATX (unknown origin)
[24] = system: 4T1; assay: Growth inhibition of mouse 4T1 cells up to 10 uM after 48 hrs by CellTiter blue assay; type: cell-based; conditions: 4t1, 48 h
[25] = target: Autotaxin (Mus musculus) (UniProt Q9R1E6); assay: Inhibition of ATX in paclitaxel-resistant mouse 4T1 cells assessed as potentiation of paclitaxel-induced antiproliferative activity by measuring reduction in cell viability at 5 uM measured after 3 days by CellTiter blue assay
Summary of the method: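 Paclitaxel-resistant 4T1-TaxR (stepwise PT 40, 100, 200 nM) grown as mammospheres, 3.5 × 10^3 cells/well in serum-free RPMI with N-2, 20 ng/mL FGF and EGF, 4 days; spheres treated 3 days with 100 nM PT with or without inhibitor at 5 μM; CellTiter Blue; quadruplicate, three experiments.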

[26] = system: 4T1; assay: Growth inhibition of mouse 4T1 cells at 3 uM after 48 hrs by CellTiter blue assay; type: cell-based; conditions: 4t1, 48 h

T2 sequence (Q92633 whole entry): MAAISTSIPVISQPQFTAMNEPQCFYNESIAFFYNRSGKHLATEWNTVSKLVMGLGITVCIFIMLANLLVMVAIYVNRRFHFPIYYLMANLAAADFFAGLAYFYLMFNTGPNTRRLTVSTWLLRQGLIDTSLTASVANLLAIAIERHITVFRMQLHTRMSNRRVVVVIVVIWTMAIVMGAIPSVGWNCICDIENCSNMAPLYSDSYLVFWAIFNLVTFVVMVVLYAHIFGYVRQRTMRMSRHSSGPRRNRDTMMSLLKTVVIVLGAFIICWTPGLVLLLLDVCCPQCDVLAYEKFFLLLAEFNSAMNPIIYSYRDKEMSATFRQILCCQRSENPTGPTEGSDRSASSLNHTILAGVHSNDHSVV
Sequence of Lysophosphatidic acid receptor 2 (Homo sapiens) (Q9HBW0 whole entry): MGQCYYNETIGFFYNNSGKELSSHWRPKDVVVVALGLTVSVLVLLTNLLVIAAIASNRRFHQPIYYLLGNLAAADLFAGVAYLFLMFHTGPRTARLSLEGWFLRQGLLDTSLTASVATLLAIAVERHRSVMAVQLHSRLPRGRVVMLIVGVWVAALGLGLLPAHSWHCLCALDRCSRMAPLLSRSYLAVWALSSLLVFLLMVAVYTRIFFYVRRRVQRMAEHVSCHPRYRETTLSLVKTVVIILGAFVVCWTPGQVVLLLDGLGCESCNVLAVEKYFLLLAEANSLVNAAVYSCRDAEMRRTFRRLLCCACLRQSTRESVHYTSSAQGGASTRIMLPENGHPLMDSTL
Sequence of Lysophosphatidic acid receptor 4 (Homo sapiens) (Q99677 whole entry): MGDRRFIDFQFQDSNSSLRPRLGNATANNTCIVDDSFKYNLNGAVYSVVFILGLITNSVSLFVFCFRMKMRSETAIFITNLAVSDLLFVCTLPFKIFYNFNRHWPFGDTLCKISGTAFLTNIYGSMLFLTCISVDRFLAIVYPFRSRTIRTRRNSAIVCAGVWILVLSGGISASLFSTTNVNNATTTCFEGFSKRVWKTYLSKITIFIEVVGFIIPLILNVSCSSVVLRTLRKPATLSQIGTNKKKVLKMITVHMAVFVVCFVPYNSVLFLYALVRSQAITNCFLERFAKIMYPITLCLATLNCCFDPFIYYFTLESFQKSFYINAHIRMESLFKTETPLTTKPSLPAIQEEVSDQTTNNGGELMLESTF
Sequence of Lysophosphatidic acid receptor 5 (Homo sapiens) (Q9H1C0 whole entry): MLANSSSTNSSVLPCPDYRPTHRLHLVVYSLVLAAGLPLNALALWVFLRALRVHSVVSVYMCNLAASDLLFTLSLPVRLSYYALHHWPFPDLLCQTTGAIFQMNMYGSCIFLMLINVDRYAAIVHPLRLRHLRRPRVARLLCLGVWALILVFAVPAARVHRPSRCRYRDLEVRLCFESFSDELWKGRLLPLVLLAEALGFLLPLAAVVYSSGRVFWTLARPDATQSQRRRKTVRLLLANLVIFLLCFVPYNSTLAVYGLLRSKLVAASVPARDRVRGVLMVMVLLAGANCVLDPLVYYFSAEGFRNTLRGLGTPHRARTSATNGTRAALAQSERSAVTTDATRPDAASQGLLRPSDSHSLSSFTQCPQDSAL

| inhibition [1] | inhibition [2] | inhibition [4] | inhibition [5] | inhibition [6] | inhibition [7] | inhibition [8] | inhibition [9] | inhibition [10] | remaining at 16 h, 10 µM [12] [%] | remaining at 40 h, 10 µM [13] [%] | inhibition [15] | Activity [17] | Activity [18] | Activity [19] | Activity [20] | Activity [21] | Emax [22] [%] | pIC50 [3] | SMILES | Activity [24] | other results |
| --- | --- | --- | --- | --- | --- | --- | --- | --- | --- | --- | --- | --- | --- | --- | --- | --- | --- | --- | --- | --- | --- |
| inactive | Active | inactive | inactive | inactive | inactive | inactive | inactive |  |  |  |  | inactive | inactive | inactive | inactive | inactive | 50 | 4.74 | O=C(Nc1cc(Cl)c(F)c(Cl)c1)c1cc(S(=O)(=O)N2CCOCC2)c(Cl)cc1Cl |  |  |
| inactive | Active |  |  |  |  | inactive | inactive |  | 79.7 | 79.5 |  |  |  |  |  |  |  |  | O=C(Nc1cccc(F)c1)c1cc(S(=O)(=O)N2CCOCC2)c(Cl)cc1Cl |  | pIC50 [23]: 6.94 |
| inactive | Active | inactive | inactive | inactive | inactive | inactive | inactive | Dose-dependent effect | 101 | 108 | Active | inactive | inactive | inactive | inactive | inactive | 51 | 5.21 to 5.22 | O=C(Nc1cc(F)c(Cl)c(F)c1)c1cc(S(=O)(=O)N2CCOCC2)c(Cl)cc1Cl | Non-Toxic |  |
| inactive | Active | inactive | inactive | inactive | inactive | inactive | inactive | Dose-dependent effect |  |  | Active | inactive | inactive | inactive | inactive | inactive | 46.1 | 4.84 to 4.85 | O=C(Nc1cc(F)c(F)c(F)c1)c1cc(S(=O)(=O)N2CCOCC2)c(Cl)cc1Cl | Non-Toxic | Activity [11]: Active; inhibition [25]: 25 to 30% |

Further lines, the molecule ahead of its results:

| SMILES | inhibition [1] | inhibition [2] | inhibition [4] | inhibition [5] | inhibition [6] | inhibition [7] | inhibition [8] | inhibition [9] | inhibition [10] | remaining at 16 h, 10 µM [12] [%] | remaining at 40 h, 10 µM [13] [%] | inhibition [15] | Activity [17] | Activity [18] | Activity [19] | Activity [20] | Activity [21] | Emax [22] [%] | pIC50 [3] | Activity [24] | other results |
| --- | --- | --- | --- | --- | --- | --- | --- | --- | --- | --- | --- | --- | --- | --- | --- | --- | --- | --- | --- | --- | --- |
| O=S(=O)(c1cc(C(=S)Nc2cc(F)c(F)c(F)c2)c(Cl)cc1Cl)N1CCOCC1 | inactive | Active | inactive | inactive | inactive | inactive | inactive | inactive | Dose-dependent effect | 93.2 | 102 | Active |  |  |  |  |  |  |  |  | IC50 [3]: Not Active; Activity [11]: Active; Activity [14]: Toxic |
| CCCCCCCC/C=C\CCCCCCCC(=O)OCC(O)COP(=O)(O)O (configuration not stated) |  |  |  |  |  |  |  |  |  |  |  |  |  |  |  |  |  |  |  |  | pEC50 [16]: 7.10 |
| CCCCCCCCCCCCCCCc1ccc(CP(=O)(O)O)cc1 |  |  |  |  |  |  |  |  |  |  |  | Active |  |  |  |  |  |  |  | Non-Toxic | Activity [26]: Toxic; inhibition [25]: 25 to 30% |
